Columns and labels:
[1] = molecular target: human neutrophil peptide 1 (human); test: SPR
Apoe−/− HNP1tg/tg mice [2] = test: Blood cell counts by flow cytometry, HNP1-transgenic mice; assay type: in vivo, mouse; conditions: transgenic HNP1 expression, vs Apoe−/−, high-fat diet 4 weeks, n = 10
How it was run: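 Female Apoe−/− HNP1tg/tg mice and Apoe−/− littermates (C57Bl/6 background, ≥10 backcross generations) fed high-fat diet (21% fat, 0.15% cholesterol) for 4 weeks. Blood red cells were lysed (150 mM NH4Cl, 10 mM KHCO3, 0.1 mM diNaEDTA, pH 7.4) and HBSS-washed. Cells were stained for CD115, CD11b, CD45 and Gr1 and analysed by flow cytometry; absolute counts came from counting beads.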

[3] = system: plasma lipoprotein fractions (VLDL, LDL, HDL); test: Dot blot of lipoprotein fractions of HNP1-treated mice; assay type: binding, mouse; conditions: HNP1 10 μg i.v., plasma after 24 h
How it was run: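 Apoe−/− mice on high-fat diet received 10 μg i.v.; plasma collected after 24 h, pooled (10 animals per group, 0.25 ml) and fractionated by FPLC gel filtration on two Superose 6 columns in series. Fractions spotted on nitrocellulose, blocked in 1% milk/PBS (0.5–1.0 h, RT), probed overnight at 4 °C with anti-HNP1, ApoA, ApoB or ApoC3 (1:5000), HRP secondary 1:5000 (1 h, RT), ECL chemiluminescence.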

liver of Ldlr−/− mice = test: Liver perfusion, Dil-LDL uptake, Ldlr−/− mice; assay type: in vivo, mouse; conditions: Dil-LDL 50 μg/ml with HNP1 10 μg/ml, 20 min, 2 ml/min, n = 3 per group
How it was run: (§1)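 Anaesthetised mice underwent laparotomy with double-ligated vena cava. Portal vein cannulated; liver perfused 20 min at 2 ml/min with DiI-labelled human LDL (50 μg/ml) preincubated with 10 μg/ml peptide in PBS, or PBS alone. Liver minced, filtered (100 μm), spun 500 g 5 min, then 36% Percoll-HBSS 800 g 20 min. Top-phase hepatocytes analysed by flow cytometry as fold over background fluorescence; n = 3 per group, Mann-Whitney test.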

Apoe−/− HNP1tg/tg mice [4] = test: Plasma lipids and FPLC lipoprotein fractions, HNP1-transgenic mice; assay type: in vivo, mouse; conditions: transgenic HNP1 expression
How it was run: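 Female Apoe−/− HNP1tg/tg mice and Apoe−/− littermates were fed high-fat diet (21% fat, 0.15% cholesterol) for 4 weeks. Plasma was stored at −80 °C and triglycerides were measured enzymatically with a kit. For lipoprotein profiles, plasma from 10 animals per group was pooled (0.25 ml) and FPLC gel-filtered on two Superose 6 columns in series.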

Apoe−/− mice = test: Plasma lipids after repeated HNP1 treatment; assay type: in vivo, mouse; conditions: 10 μg every other day i.v., 4 weeks, n = 8–11 per group
How it was run: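 Female Apoe−/− mice on high-fat diet (21% fat, 0.15% cholesterol) for 8 weeks received peptide (10 μg i.v., every other day) or PBS i.v. over the last 4 weeks. Plasma triglycerides were measured enzymatically with a kit. Blood leukocytes were counted by flow cytometry after red cell lysis, using CD115/CD11b/CD45/Gr1 staining and counting beads. n = 8–11 per group; one-way ANOVA with Bonferroni test.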

mice expressing HNP1 = conditions: ref Abu-Fanne et al., 2016, cited from earlier work
[5] = system: Apoe−/− HNP1tg/tg mice on high-fat diet; test: Atherosclerotic lesions in aortic root, HNP1-transgenic Apoe−/− mice; assay type: in vivo, mouse; conditions: transgenic HNP1 expression, high-fat diet 4 weeks, Ly6G staining, n=10
How it was run: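 Female Apoe−/− HNP1tg/tg mice (C57Bl/6 background, backcrossed ≥10 generations) fed high-fat diet (21% fat, 0.15% cholesterol) for 4 weeks. Frozen aortic root sections stained with anti-Ly6G (1A8, 1:100), then secondary antibody 30 min at room temperature, with DAPI nuclear counterstain. Images analysed by fluorescence microscopy.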

[6] = system: plasma cholesterol / lipoproteins of hypercholesterolemic mice; test: Precipitation of lipid-bound HNP1 from plasma with anti-HNP1 magnetic beads; assay type: binding, mouse; conditions: dot blot of precipitate
How it was run: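 Anti-HNP monoclonal antibody (100 μg) coupled overnight at room temperature to 3.3 × 108 magnetic beads in 1 M ammonium sulfate. Washed beads, at 2 × 109 beads/ml, added to 50 μl plasma from hypercholesterolemic mice incubated with the peptide, then rotated overnight at room temperature. Beads removed; precipitated samples spotted on nitrocellulose and probed by chemiluminescent dot blot with apolipoprotein antibodies.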

[7] = Plasma HNP1 levels in HNP1-transgenic mice, dot blot; assay type: in vivo, mouse; conditions: Apoe−/− HNP1tg/tg mice, high-fat diet 4 weeks, dot blot against recombinant HNP1
How it was run: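 Plasma from female HNP1-transgenic Apoe−/− mice after 4 weeks high-fat diet was spotted onto nitrocellulose and blocked in 1% non-fat milk/PBS (0.5–1.0 h, RT). Blots were probed overnight at 4 °C with anti-HNP1 (1:5000), washed in PBS/0.05% Tween 20, then given HRP secondary (1:5000, 1 h, RT) and 3 × 15 min washes. ECL chemiluminescence was the read-out.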

HepG2 cells = test: Lipid; assay type: cell-based, human
How it was run: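 HepG2 cells were grown in DMEM with 10% heat-inactivated FCS at 37 °C, 5% CO2. Human LDL (50 μg/ml) was pre-incubated 30 min at 37 °C with peptide (1 μg/ml) or PBS vehicle. Cells were then exposed to LDL for 2 h. Oil Red O staining followed, and the eluted dye gave relative lipid content.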

[8] = system: hepatocytes of C57BL/6 wild-type mice; test: Liver perfusion, Dil-LDL uptake in hepatocytes, wild-type mice; assay type: in vivo, mouse; conditions: Dil-LDL 50 μg/ml with HNP1 10 μg/ml, 20 min, 2 ml/min, normocholesterolemic WT mice, flow cytometry, n = 3 per group
How it was run: as §1

Lp(a) = conditions: ref Bdeir et al., 1999; cited from earlier work

Kd [1] [nM] | Substance | Blood counts of leukocyte subpopulations (Apoe−/− HNP1tg/tg mice [2]) | Detection of HNP1 in lipoprotein fractions ([3]; FPLC fractions, dot blot) | Apolipoproteins in HNP1-positive fractions ([3]; antibodies to ApoA1, ApoB, ApoC3) | LDL uptake in the liver (portal vein perfusion), Ldlr−/− (liver of Ldlr−/− mice) | HDL-cholesterol (Apoe−/− HNP1tg/tg mice [4]; FPLC, pooled plasma of 10 animals per group) | Plasma triglyceride levels (Apoe−/− HNP1tg/tg mice [4]; high-fat diet 4 weeks, n=10) | Plasma cholesterol levels after repeated treatment (Apoe−/− mice; vs baseline, PBS not different from baseline) | Plasma triglyceride levels and blood leukocyte counts after repeated treatment (Apoe−/− mice) | Total cholesterol and LDL plasma levels in mice expressing HNP1 (mice expressing HNP1; normocholesterolemic) | Lipid deposits in mice with transgenic HNP1 expression (mice expressing HNP1; prolonged periods of high fat diet feeding) | Number of lesional neutrophils [5] | Apolipoproteins in anti-HNP1 precipitate [6] | Plasma HNP1 levels [7] [µg/mL] | HNP1-assisted LDL clearance after LDLR silencing (HepG2 cells; Ldlr siRNA 100 nM, 24 h, HepG2) | LDL uptake by HepG2 (HepG2 cells; human LDL 50 μg/ml, HNP1 1 μg/ml, 2 h, Oil Red O elution) | LDL uptake in hepatocytes (portal vein perfusion) [8] | Interaction with Lp(a) (Lp(a))
2.45 | human ApoB (from UniProt P04114 28-4563) (natural protein) |  |  |  |  |  |  |  |  |  |  |  |  |  |  |  |  | 
0.0358 | human ApoC3 (from UniProt P02656 21-99) (natural protein) |  |  |  |  |  |  |  |  |  |  |  |  |  |  |  |  | 
 | human neutrophil peptide 1 [HNP1] | comparable between the groups | only detected in VLDL and LDL fractions but not in HDL fractions | ApoB and ApoC3 were detected but not ApoA1 | failed to stimulate LDL uptake in the liver | HDL-cholesterol remained unaffected | triglyceride levels remained unaffected | lowered plasma cholesterol levels below baseline levels | not affected by HNP1 treatment | total cholesterol levels as well as LDL plasma levels were reduced in mice expressing HNP1 | facilitated the development of very small lipid deposits | The number of lesional neutrophils was not affected | precipitate stained positive for ApoB and ApoC3 | 0.5 to 1 | silencing of LDLR abrogated HNP1-assisted LDL clearance | strongly enhanced LDL uptake | vast increase of LDL uptake in hepatocytes | shown to interact with Lp(a)
